Laboratory results taken from ChEMBL document CHEMBL1156370, “Leishmanicidal, antiplasmodial, and cytotoxic activity of novel diterpenoid 1,2-quinones from Perovskia abrotanoides: new source of tanshinones” (J Nat Prod, 2001).

Legend:
[1] = Cytotoxicity against multidrug-resistant human KBV1 cells after 48 hrs by MTS/PMS assay; format: functional, cell-based; settings: KB-V1, 48 h
Method in brief: (§1)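 Mycoplasma-free KB-3-1 and vinblastine-selected KB-V1 (passages 5-15, no vinblastine pressure) in DMEM/10% FBS, 37 °C, 5% CO2. Seeded 4 × 10^3 (KB-3-1) or 7 × 10^3 (KB-V1) cells/well, 24 h preincubation, then 48 h with compounds (DMSO ≤0.25%). MTS/PMS read at 492 nm after ~50 min; six repeats per concentration, IC50 from ≥3 independent determinations on different passages.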

Leishmania major = assay: Antileishmanial activity against Leishmania major promastigotes assessed as inhibition of [3H]thymidine uptake after 2 hrs by liquid scintillation counting; format: functional, organism-based
Method in brief: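 WHO reference vaccine strain promastigotes kept at 26 °C in RPMI 1640 with 25 mM HEPES, 4 mM L-glutamine, gentamicin, 10% heat-inactivated FCS. Compounds from DMSO stock diluted in medium, incubated with 1 × 10^7 promastigotes/mL for 2 h; [3H]thymidine then added, 18 h further incubation, harvest, scintillation counting of incorporated label.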

[2] = Cytotoxicity against drug-sensitive human KB-3-1 cells after 48 hrs by MTS/PMS assay; format: functional, cell-based; settings: KB 3-1, 48 h; method in brief: as §1
Plasmodium falciparum = assay: Antimalarial activity after 24 hrs against chloroquine-sensitive Plasmodium falciparum 3D7 by [3H]phenylalanine uptake
PBMC = assay: Inhibition of phytohemagglutininin A-stimulated human PBMC proliferation assessed as decrease in [14C]thymidine incorporation; format: functional, cell-based
[3] = Resistance index, ratio of IC50 for multidrug-resistant human KBV1 cells to IC50 for drug-sensitive human KB-3-1 cells; format: functional

Row | Structure (SMILES) | IC50 [1] [µM] | IC50 (Leishmania major) [µM] | IC50 [2] [µM] | IC50 (Plasmodium falciparum) [µM] | IC50 (PBMC) [µM] | Ratio IC50 [3]
1 | C[C@H]1COC2=C1C(=O)C(=O)c1c2ccc2c1[C@H](O)CCC2(C)C | 5.6 | 46.7 | 5 | 26.9 | 16 | 
2 | CC(C)C1=Cc2ccc3c(c2C(=O)C1=O)C(=O)CCC3(C)C | 47.8 | 17.9 | 46.6 | 13 | 44.6 | 
3 | C[C@H]1COC2=C1C(=O)C(=O)c1c2ccc2c1C(=O)CCC2(C)C |  | 25.7 |  | 17.6 | 12.4 | 
4 | C[C@@H]1[C@H](O)[C@@H](C)/C=C/C=C/C=C/C=C/C=C/C=C/C=C/[C@H](O[C@@H]2O[C@H](C)[C@@H](O)[C@H](N)[C@@H]2O)C[C@@H]2O[C@](O)(C[C@@H](O)C[C@@H](O)[C@H](O)CC[C@@H](O)C[C@@H](O)CC(=O)O[C@H]1C)C[C@H](O)[C@H]2C(=O)O [AMPHOTERICIN B] |  | 0.16 |  |  |  | 
5 | C[C@H]1COC2=C1C(=O)C(=O)c1c2ccc2c1CCCC2(C)C [CRYPTOTANSHINONE] | 7.5 | 18.4 | 6.9 | 12.5 | 37.4 | 
6 | COC(=O)c1ccccc1-c1c2ccc(=N)cc-2oc2cc(N)ccc12.Cl [RHODAMINE123] | > 500 |  | 1.6 |  |  | 500
7 | CC[C@]1(O)C[C@@H]2CN(CCc3c([nH]c4ccccc34)[C@@](C(=O)OC)(c3cc4c(cc3OC)N(C)[C@H]3[C@@](O)(C(=O)OC)[C@H](OC(C)=O)[C@]5(CC)C=CCN6CC[C@]43[C@@H]65)C2)C1 [VINBLASTINE] |  |  |  |  |  | 210
